L major viab: Leishmania major promastigote growth inhibition, primary screen; Leishmania major promastigotes, resazurin fluorescence viability; inhibition, % at 10 µM; actives 9% (n = 200,000); AID 1063, 2008;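 further: promastigotes grown with compound for 44 hours at 28 °C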
ABCB1 block: ABCB1 efflux pump inhibitors, primary screen, cell-based, multiplex, flow cytometry, ABCG2 counter-screen; CCRF-Adr cells, JC-1 efflux; inhibition, % at 6.6 µM; actives 0.067% (n = 190,000); AID 1326, 2008; in the data active means inhibition above about 40%;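 further: 0% = vehicle and 100% = reference inhibitor; higher value means more JC-1 retained so stronger ABCB1 efflux block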
Avidin fluor: green autofluorescence of compounds with avidin beads – biophysical, 488/530 nm, flow cytometry, artefact control, profiling panel; compound fluorescence 488/530 nm; active compounds read high; fluorescence (KMESF) at 10 µM; actives 0.38% (n = 220,000); in the data active means fluorescence above about 47
ABCG2 inh: ABCG2 efflux pump inhibitors, primary screen, multiplex with ABCB1, IgMXP3 cells, flow cytometry; JC-1 efflux; inhibition, % at 6.6 µM; actives 0.1% (n = 190,000); AID 1325, 2008;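 active means inhibition above 80%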;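 further: 0% = DMSO and 100% = nicardipine control wells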
Target sequence (Q9UNQ0 whole entry, looked up): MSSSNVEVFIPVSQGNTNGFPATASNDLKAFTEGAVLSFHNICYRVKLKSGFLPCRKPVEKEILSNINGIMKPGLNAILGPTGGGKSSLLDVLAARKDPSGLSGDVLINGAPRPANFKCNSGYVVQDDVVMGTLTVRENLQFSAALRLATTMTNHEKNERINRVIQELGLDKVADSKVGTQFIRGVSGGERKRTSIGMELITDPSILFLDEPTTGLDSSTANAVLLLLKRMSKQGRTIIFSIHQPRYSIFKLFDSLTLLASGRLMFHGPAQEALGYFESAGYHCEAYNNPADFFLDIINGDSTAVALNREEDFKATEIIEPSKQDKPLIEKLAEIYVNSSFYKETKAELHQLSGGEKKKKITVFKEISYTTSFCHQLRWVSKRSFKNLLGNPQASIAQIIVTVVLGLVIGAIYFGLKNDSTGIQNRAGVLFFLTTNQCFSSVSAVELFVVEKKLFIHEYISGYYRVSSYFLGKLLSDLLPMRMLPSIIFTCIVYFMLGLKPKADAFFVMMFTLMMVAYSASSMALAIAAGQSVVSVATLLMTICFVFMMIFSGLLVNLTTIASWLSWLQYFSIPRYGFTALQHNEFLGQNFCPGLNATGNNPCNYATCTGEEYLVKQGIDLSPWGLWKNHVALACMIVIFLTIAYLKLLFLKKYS
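System: two drug-resistant human cell lines, ABCG2 and ABCB1; controls: nicardipine high and DMSO low controls; times: 10 min exposure at 25 °C with rotation, no wash; detection: flow cytometry of retained JC-1 fluorescence; read-out basis: percent efflux inhibition, scaled nicardipine 100% to DMSO 0%; doses: one concentration, 6.6 µM final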
GSH fluor: compound fluorescence on glutathione beads, profiling panel, artefact control, biophysical, 488/530 nm, flow cytometry. GSH beads flow cytometry, compound fluorescence 488/530 nm; active compounds read high. fluorescence (KMESF) at 10 µM. actives 0.25% (n = 190,000). AID 1776, 2009; in the data active means fluorescence above about 89;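 further: glutathione beads carrying GST-tagged Bcl family fusion proteins plus one bare bead set; values are compound well signal with DMSO vehicle wells as background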
PKD1 inh: inhibitors of human PKD1 kinase, biochemical, fluorescence polarization; Serine/threonine-protein kinase D1 (Homo sapiens), Q15139; PKD1 kinase fluorescence polarization assay; actives 0.056% (n = 200,000); AID 797, 2007; inhibition, % (no concentration beside the values)
* = called active by the depositor. The entries come from a sample that favours hits as a whole. Unless noted, no stated cut-off is given here; in the data, active means inhibition above about 50%; inactive means the rest.

What do the screens show for `O=c1c2ccccc2nc2n1CCC2O` (configuration not stated)?
L major viab: -2; ABCB1 block: 1; Avidin fluor: 8; ABCG2 inh: 0; GSH fluor: 23; PKD1 inh: 7

What do the screens show for `Cc1cc2occ(CC(=O)O)c2cc1C`?
L major viab: -1; ABCB1 block: 0; Avidin fluor: 7; ABCG2 inh: 0; GSH fluor: 234*; PKD1 inh: 1

What do the screens show for `Cc1cccc2cc(CN(Cc3cccnc3)C(=O)c3ccccc3F)c(Cl)nc12`?
L major viab: 97*; ABCB1 block: 2; Avidin fluor: 16; ABCG2 inh: 4; GSH fluor: 15; PKD1 inh: -2

Results for CN(CCCNC(=O)CSc1cc(=O)n(C)c2cc(Cl)ccc12)Cc1ccccc1 ?
L major viab: 29; ABCB1 block: 1; Avidin fluor: 3; ABCG2 inh: -1; GSH fluor: 10; PKD1 inh: -8

How did Cc1[nH][nH]c(=O)c1C(c1c(C)[nH][nH]c1=O)c1cn(Cc2ccc(F)cc2)c2ccccc12 do in these assays?
L major viab: 99*; ABCB1 block: 1; Avidin fluor: 13; ABCG2 inh: 5; GSH fluor: 9; PKD1 inh: -11

How did COc1ccccc1N1CCN(C(=S)Nc2ccc3nc(N4CCOCC4)cc(C)c3c2)CC1 do in these assays?
L major viab: 53*; ABCB1 block: 4; Avidin fluor: 20; ABCG2 inh: 18; GSH fluor: 11; PKD1 inh: -12

What do the screens show for `O=C(Cc1ccc(-n2c(=O)c3ccccc3n(Cc3ccccc3Cl)c2=O)cc1)NCC1CCCO1` (configuration not stated)?
L major viab: 100*; ABCB1 block: 2; Avidin fluor: 13; ABCG2 inh: 4; GSH fluor: 11; PKD1 inh: -1

Results for COc1ccc(/C=C2\SC(=S)N(CC(=O)Nc3nnc(C)s3)C2=O)cc1 ?
L major viab: 1; ABCB1 block: 0; Avidin fluor: 5; ABCG2 inh: 0; GSH fluor: 15; PKD1 inh: -6

How did NC(=O)CC(NC(=O)Cc1ccc(Br)cc1)c1ccc(N2CCC(Cc3ccccc3)CC2)c([N+](=O)[O-])c1 (configuration not stated) do in these assays?
Avidin fluor: 8

What do the screens show for `COc1ccc(N=C2C(=O)Nc3c(C)cccc32)cc1`?
L major viab: 4; ABCB1 block: -2; Avidin fluor: 13; ABCG2 inh: -2; GSH fluor: 28; PKD1 inh: -1

How did COC(=O)c1ccc(OCCN2CCCCCC2)cc1 do in these assays?
L major viab: 88*; ABCB1 block: 0; Avidin fluor: 11; ABCG2 inh: -1; GSH fluor: 15; PKD1 inh: -1

What do the screens show for `CCCCN1C2=C(C(=O)CC(C)(C)C2)C(c2ccccc2)C2=C1c1ccccc1C2=O` (configuration not stated)?
L major viab: 84*; ABCB1 block: 24; Avidin fluor: 8; ABCG2 inh: 67; GSH fluor: 31; PKD1 inh: -3

Results for COc1cccc(NC(=O)NC2CCN(Cc3nnnn3Cc3ccc4c(c3)OCO4)CC2)c1 ?
Avidin fluor: 8

Results for CCOC(=O)c1ccccc1NC(=O)CSc1nc2ccccc2n1CC(=O)N1CCCC1 ?
L major viab: 14; ABCB1 block: 3; Avidin fluor: 13; ABCG2 inh: 25; GSH fluor: 38; PKD1 inh: 13

How did O=C(NN1C(=O)C2C(c3ccccc3)C=CC(c3ccccc3)C2C1=O)c1cccc(Br)c1 (configuration not stated) do in these assays?
L major viab: 15; ABCB1 block: 1; Avidin fluor: 7; ABCG2 inh: 9; GSH fluor: 17; PKD1 inh: -7

How did Cc1ccc(-c2cc(C(=O)N/N=C/c3c(C)nn(-c4ccccc4)c3C)[nH]n2)cc1 do in these assays?
L major viab: 71*; ABCB1 block: 0; Avidin fluor: 8; ABCG2 inh: -2; GSH fluor: 31; PKD1 inh: -8

Results for O=C1c2ccccc2NC(c2ccc(-c3ccc(Br)cc3)o2)N1O (configuration not stated) ?
L major viab: 99*; ABCB1 block: 1; Avidin fluor: 7; ABCG2 inh: 15; GSH fluor: 65; PKD1 inh: 2

What do the screens show for `CCCCC1(C(=O)OCC)CC(CSC(=N)N)OC1=O` (configuration not stated)?
L major viab: 15; ABCB1 block: 0; Avidin fluor: 9; ABCG2 inh: 0; GSH fluor: 11; PKD1 inh: -8

What do the screens show for `Cc1onc(-c2ccccc2)c1C(=O)Nc1cc(C(F)(F)F)ccc1N1CCOCC1`?
L major viab: 24; ABCB1 block: 0; Avidin fluor: 37; ABCG2 inh: 0; GSH fluor: 15; PKD1 inh: -9

Results for O=C(NC12CC3CC(CC(C3)C1)C2)c1ccc(N2CCNCC2)c([N+](=O)[O-])c1 ?
Avidin fluor: 6

Results for COc1ccc(NC(=S)NNC(=O)c2nnn(-c3ccccc3)c2C)cc1 ?
L major viab: -1; ABCB1 block: -1; Avidin fluor: 1; ABCG2 inh: -2; GSH fluor: 5; PKD1 inh: -9

Results for Cn1c(-c2ccccc2)c(/C=N/NC(=O)c2cccnc2)c2ccccc21 ?
L major viab: 62*; ABCB1 block: 0; Avidin fluor: 8; ABCG2 inh: 2; GSH fluor: 13; PKD1 inh: 1

How did O=C(NCC(c1cccnc1)N1CCN(c2ccc(F)cc2)CC1)c1ccc(F)cc1 (configuration not stated) do in these assays?
L major viab: 88*; ABCB1 block: 2; Avidin fluor: 14; ABCG2 inh: 31; GSH fluor: 33; PKD1 inh: -16

How did CCOC(=O)C1=C(C)N(c2ccccc2)C(=O)NC1c1cccc([N+](=O)[O-])c1 (configuration not stated) do in these assays?
L major viab: 95*; ABCB1 block: 7; Avidin fluor: 17; ABCG2 inh: 14; GSH fluor: 10; PKD1 inh: 6

How did COc1ccc2c(c1)C(=O)N(c1ccccc1)C(=O)C2 do in these assays?
L major viab: -4; ABCB1 block: 1; Avidin fluor: 34; ABCG2 inh: 3; GSH fluor: 11; PKD1 inh: -5

How did O=C(CCSCc1cccc(Cl)c1)NCCc1ccccc1 do in these assays?
L major viab: -8; ABCB1 block: 0; Avidin fluor: 18; ABCG2 inh: 3; GSH fluor: 17; PKD1 inh: -2

What do the screens show for `COCCn1nnnc1C(c1ccc(OC)cc1)N1CCC(C)CC1` (configuration not stated)?
L major viab: -1; ABCB1 block: 0; Avidin fluor: 24; ABCG2 inh: 10; GSH fluor: 19; PKD1 inh: -7

Compound activity: PubChem, several laboratories
